Published values of several laboratories.
Protocols differ between the studies behind these lines.
Cell line: A549
Observed: cell growth or viability

CC1=CC(=O)c2c(O)cccc2C1=O
IC50 (SRB): 2820 nM

Cc1cccc(-n2ncc(Cl)c(Cl)c2=O)c1
IC50 (resazurin; 96 h): 1400 nM

O=C(N/N=C1\C(=O)N(Cc2ccccc2)c2ccc(F)cc21)c1cc2ccccc2[nH]1
IC50: 1410 nM

N.N.[Cl][Pt][Cl]
IC50 (resazurin; 72 h): 3400 nM

CCC1(OC(=O)C(C)c2ccc3cc(OC)ccc3c2)C(=O)OCc2c1cc1n(c2=O)Cc2cc3cc4c(cc3nc2-1)OCO4 (centres unmarked)
IC50 (MTT): 471 nM

N.N.[Cl][Pt][Cl]
IC50 (MTT; 48 h): 9240 nM

CC[C@H](C)[C@H](N)C(=O)O[C@]1(CC)C(=O)OCc2c1cc1n(c2=O)Cc2cc3cc4c(cc3nc2-1)OCO4
IC50 (MTT): 77 nM

O=C(N/N=C1\C(=O)N(Cc2ccc(Cl)cc2)c2ccccc21)c1cc2ccccc2[nH]1
IC50: 1050 nM

CC1=C(O)C(=O)C=C2C1=CC=C1[C@@]2(C)CC[C@@]2(C)[C@@H]3C[C@](C)(C(=O)O)CC[C@]3(C)CC[C@]12C
IC50 (MTT; 48 h): 5340 nM

CC[C@@]1(OC(=O)[C@@H](N)C(C)C)C(=O)OCc2c1cc1n(c2=O)Cc2cc3cc4c(cc3nc2-1)OCO4
IC50 (MTT): 89 nM

Nc1cc(I)c(I)cc1N
IC50 (72 h): 25000 nM

N#Cc1ccc(CN2C(=O)/C(=N\NC(=O)c3cc4ccccc4[nH]3)c3ccccc32)cc1
IC50: 2130 nM

CSC(=NNC(=O)c1ccc(Cl)c(Cl)c1)SC
IC50 (MTT; 5 days): 69000 nM

COc1c2c(cc3c1OCO3)[C@]13C=C[C@H](OC)C[C@@H]1[N@](C2)C[C@H]3OC(=O)c1ccoc1
IC50 (WST-1): > 10000 nM

CC[C@@]1(OC(=O)[C@H](C)N)C(=O)OCc2c1cc1n(c2=O)Cc2cc3cc4c(cc3nc2-1)OCO4
IC50 (MTT): 40 nM

O=C(N/N=C1\C(=O)N(Cc2ccccc2)c2ccc(Cl)cc21)c1cc2ccccc2[nH]1
IC50 (imaging; 48 h): 1380 nM

CC[C@@]1(O)C(=O)OCc2c1cc1n(c2=O)Cc2cc3cc4c(cc3nc2-1)OCO4
IC50 (MTT; 72 h): 29 nM

COc1c2c(cc3c1OCO3)[C@]13C=C[C@H](OC)C[C@@H]1[N@](C2)C[C@H]3OC(=O)c1ccco1
IC50 (WST-1): > 10000 nM

CC[C@@]1(OC(=O)Cc2c(C)n(C(=O)c3ccc(Cl)cc3)c3ccc(OC)cc23)C(=O)OCc2c1cc1n(c2=O)Cc2cc3cc4c(cc3nc2-1)OCO4
IC50 (MTT): 263 nM

O=C(N/N=C1\C(=O)N(Cc2ccccc2)c2ccc(Br)cc21)c1cc2ccccc2[nH]1
IC50: 650 nM
